Data from ChEMBL document CHEMBL5260840 (J Med Chem, 2019).
Values belong to the compound of their own block, whether it stands above or below them. The source made the active and inactive calls. The calls are words filed in the database; no cut-off is given here.

How the values were obtained:
[1] = biological target: T1, Protein cereblon/Bromodomain-containing protein 7 (Homo sapiens) (UniProt Q9NPI1+Q96SW2); assay: PROTAC activity at CRBN/BRD7 in human HeLa cells assessed as remaining BRD7 protein level at 1 uM incubated for 4 hrs by Western blot analysis relative to control; type: cell-based
T1 sequence (Q96SW2 whole entry, looked up): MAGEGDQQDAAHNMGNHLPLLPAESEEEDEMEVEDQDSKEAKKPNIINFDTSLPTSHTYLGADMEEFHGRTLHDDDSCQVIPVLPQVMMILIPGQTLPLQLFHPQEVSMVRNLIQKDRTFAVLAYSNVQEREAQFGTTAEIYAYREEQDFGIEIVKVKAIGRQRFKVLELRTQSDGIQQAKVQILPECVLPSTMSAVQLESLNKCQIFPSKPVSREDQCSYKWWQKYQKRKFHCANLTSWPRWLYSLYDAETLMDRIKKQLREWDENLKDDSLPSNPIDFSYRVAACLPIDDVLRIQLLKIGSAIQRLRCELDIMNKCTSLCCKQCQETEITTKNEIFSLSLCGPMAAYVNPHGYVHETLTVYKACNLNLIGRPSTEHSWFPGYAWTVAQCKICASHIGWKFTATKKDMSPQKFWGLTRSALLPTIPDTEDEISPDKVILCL
T1 sequence (Q9NPI1 whole entry, looked up): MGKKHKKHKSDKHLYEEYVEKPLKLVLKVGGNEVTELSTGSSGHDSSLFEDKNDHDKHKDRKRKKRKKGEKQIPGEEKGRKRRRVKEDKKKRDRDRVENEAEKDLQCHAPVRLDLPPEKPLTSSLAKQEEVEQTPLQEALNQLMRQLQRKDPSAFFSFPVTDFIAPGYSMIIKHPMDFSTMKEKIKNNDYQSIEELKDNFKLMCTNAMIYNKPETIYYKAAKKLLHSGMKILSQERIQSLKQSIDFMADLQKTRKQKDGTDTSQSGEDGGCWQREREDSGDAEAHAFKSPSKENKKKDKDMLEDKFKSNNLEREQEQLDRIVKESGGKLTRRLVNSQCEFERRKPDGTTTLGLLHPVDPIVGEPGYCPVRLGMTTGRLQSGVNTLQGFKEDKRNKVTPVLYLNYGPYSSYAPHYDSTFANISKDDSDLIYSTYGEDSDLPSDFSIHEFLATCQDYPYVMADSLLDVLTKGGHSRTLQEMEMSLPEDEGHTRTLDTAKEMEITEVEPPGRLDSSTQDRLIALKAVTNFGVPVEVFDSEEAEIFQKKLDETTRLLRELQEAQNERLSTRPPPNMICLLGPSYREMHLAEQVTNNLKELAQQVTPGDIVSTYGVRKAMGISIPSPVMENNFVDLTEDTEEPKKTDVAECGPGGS
How it was run: (§1)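 Cells given 1 µM compound before harvest: HeLa 4 h, RI-1 2 h and 8 h. BRD9, BRD7 and β-actin detected by Western blot; band intensities quantified.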

[2] = biological target: T2, Protein cereblon/Bromodomain-containing protein 9 (Homo sapiens) (UniProt Q9H8M2+Q96SW2); assay: PROTAC activity at CRBN/BRD9 in human HeLa cells assessed as remaining BRD9 protein level at 1 uM incubated for 16 hrs by Western blot analysis relative to control; type: cell-based
T2 sequence (Q96SW2 whole entry, looked up): as the sequence (Q96SW2 whole entry, looked up) above
T2 sequence (Q9H8M2 whole entry, looked up): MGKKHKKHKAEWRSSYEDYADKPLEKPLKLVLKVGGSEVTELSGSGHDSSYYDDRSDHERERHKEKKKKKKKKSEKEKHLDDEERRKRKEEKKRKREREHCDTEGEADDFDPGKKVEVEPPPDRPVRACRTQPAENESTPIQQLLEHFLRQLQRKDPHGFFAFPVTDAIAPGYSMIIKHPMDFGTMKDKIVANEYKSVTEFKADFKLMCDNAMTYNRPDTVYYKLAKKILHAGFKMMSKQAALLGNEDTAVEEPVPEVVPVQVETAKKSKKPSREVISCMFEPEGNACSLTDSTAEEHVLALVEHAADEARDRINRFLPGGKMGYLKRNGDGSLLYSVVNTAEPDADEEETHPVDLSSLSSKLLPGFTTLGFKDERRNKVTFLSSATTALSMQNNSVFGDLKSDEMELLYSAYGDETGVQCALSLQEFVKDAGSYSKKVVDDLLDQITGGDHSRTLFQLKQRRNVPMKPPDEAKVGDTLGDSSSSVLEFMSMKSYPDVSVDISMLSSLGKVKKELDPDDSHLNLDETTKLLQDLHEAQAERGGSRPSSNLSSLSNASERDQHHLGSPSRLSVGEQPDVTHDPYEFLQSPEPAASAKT
How it was run: (§2)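 HeLa cells given 1 µM compound for 16 h before harvest. BRD9, BRD7 and β-actin detected by Western blot; band intensities quantified.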

[3] = biological target: T2, Protein cereblon/Bromodomain-containing protein 9 (Homo sapiens); assay: PROTAC activity at CRBN/BRD9 in human Ri-1 cells assessed as remaining BRD9 protein level at 1 uM incubated for 8 hrs by Western blot analysis relative to control; type: cell-based; how it was run: as §1
[4] = biological target: T2, Protein cereblon/Bromodomain-containing protein 9 (Homo sapiens); assay: PROTAC activity at CRBN/BRD9 in human Ri-1 cells assessed as remaining BRD9 protein level at 1 uM incubated for 2 hrs by Western blot analysis relative to control; type: cell-based; how it was run: as §1
[5] = biological target: T1, Protein cereblon/Bromodomain-containing protein 7 (Homo sapiens); assay: PROTAC activity at CRBN/BRD7 in human Ri-1 cells assessed as remaining BRD7 protein level at 1 uM incubated for 2 hrs by Western blot analysis relative to control; type: cell-based; how it was run: as §1
[6] = biological target: T1, Protein cereblon/Bromodomain-containing protein 7 (Homo sapiens); assay: PROTAC activity at CRBN/BRD7 in human Ri-1 cells assessed as remaining BRD7 protein level at 1 uM incubated for 8 hrs by Western blot analysis relative to control; type: cell-based; how it was run: as §1
[7] = biological target: T1, Protein cereblon/Bromodomain-containing protein 7 (Homo sapiens); assay: PROTAC activity at CRBN/BRD7 in human HeLa cells assessed as remaining BRD7 protein level at 1 uM incubated for 16 hrs by Western blot analysis relative to control; type: cell-based; how it was run: as §2
[8] = biological target: T2, Protein cereblon/Bromodomain-containing protein 9 (Homo sapiens); assay: PROTAC activity at CRBN/BRD9 in human HeLa cells assessed as remaining BRD9 protein level at 1 uM incubated for 4 hrs by Western blot analysis relative to control; type: cell-based; how it was run: as §1
[9] = tested on: A204; assay: Antiproliferative activity against human A204 cells assessed as inhibition of cell growth incubated for 7 days by CellTiterGlo assay; type: functional, cell-based; conditions: A204, 168 h
[10] = biological target: T3, von Hippel-Lindau disease tumor suppressor/Bromodomain-containing protein 9 (Homo sapiens) (UniProt Q9H8M2+P40337); assay: PROTAC activity at VHL/BRD9 in human HeLa cells assessed as BRD9 protein degradation at 1 uM incubated for 8 hrs by Western blot analysis; type: cell-based
T3 sequence (P40337 whole entry, looked up): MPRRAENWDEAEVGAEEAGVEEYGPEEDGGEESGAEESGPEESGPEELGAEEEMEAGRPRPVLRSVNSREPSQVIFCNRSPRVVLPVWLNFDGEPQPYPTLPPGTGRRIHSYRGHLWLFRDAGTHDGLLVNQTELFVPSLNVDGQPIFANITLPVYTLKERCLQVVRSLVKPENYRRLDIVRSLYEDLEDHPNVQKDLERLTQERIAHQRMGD
T3 sequence (Q9H8M2 whole entry, looked up): as the sequence (Q9H8M2 whole entry, looked up) above
How it was run: (§3)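 HeLa cells treated with compound for the stated time before harvest; BRD9, BRD7 and β-actin detected by Western blot with β-actin loading control; band intensities quantified.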

[11] = biological target: T3, von Hippel-Lindau disease tumor suppressor/Bromodomain-containing protein 9 (Homo sapiens); assay: PROTAC activity at VHL/BRD9 in human HeLa cells assessed as BRD9 protein degradation at 1 uM incubated for 4 hrs by Western blot analysis relative to control; type: cell-based; how it was run: as §3
[12] = biological target: T4, von Hippel-Lindau disease tumor suppressor/Bromodomain-containing protein 7 (Homo sapiens) (UniProt Q9NPI1+P40337); assay: PROTAC activity at VHL/BRD7 in human Ri-1 cells assessed as remaining BRD7 protein level at 1 uM incubated for 8 hrs by Western blot analysis relative to control; type: cell-based
T4 sequence (P40337 whole entry, looked up): as the sequence (P40337 whole entry, looked up) above
T4 sequence (Q9NPI1 whole entry, looked up): as the sequence (Q9NPI1 whole entry, looked up) above

[13] = biological target: T3, von Hippel-Lindau disease tumor suppressor/Bromodomain-containing protein 9 (Homo sapiens); assay: PROTAC activity at VHL/BRD9 in human HeLa cells assessed as remaining BRD9 protein level at 1 uM incubated for 16 hrs by Western blot analysis relative to control; type: cell-based; how it was run: as §3
[14] = biological target: T3, von Hippel-Lindau disease tumor suppressor/Bromodomain-containing protein 9 (Homo sapiens); assay: PROTAC activity at VHL/BRD9 in human HeLa cells assessed as protein degradation at 1 uM incubated for 4 hrs by Western blot analysis relative to control; type: cell-based; how it was run: as §3
[15] = biological target: T3, von Hippel-Lindau disease tumor suppressor/Bromodomain-containing protein 9 (Homo sapiens); assay: PROTAC activity at VHL/BRD9 in human Ri-1 cells assessed as remaining BRD9 protein level at 1 uM incubated for 2 hrs by Western blot analysis relative to control; type: cell-based
How it was run: (§4)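 Ri-1 cells exposed to compound for the stated time before harvest; BRD9, BRD7 and β-actin measured by Western blot, band intensities quantified and set against DMSO-treated control.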

[16] = biological target: T3, von Hippel-Lindau disease tumor suppressor/Bromodomain-containing protein 9 (Homo sapiens); assay: PROTAC activity at VHL/BRD9 in human Ri-1 cells assessed as remaining BRD9 protein level at 1 uM incubated for 8 hrs by Western blot analysis relative to control; type: cell-based; how it was run: as §4
[17] = biological target: T4, von Hippel-Lindau disease tumor suppressor/Bromodomain-containing protein 7 (Homo sapiens); assay: PROTAC activity at VHL/BRD7 in human Ri-1 cells assessed as remaining BRD7 protein level at 1 uM incubated for 2 hrs by Western blot analysis relative to control; type: cell-based
[18] = biological target: T3, von Hippel-Lindau disease tumor suppressor/Bromodomain-containing protein 9 (Homo sapiens); assay: PROTAC activity at VHL/BRD9 in human HeLa cells assessed as maximal protein degradation at 10 uM incubated for 4 hrs by Western blot analysis relative to control; type: cell-based; how it was run: as §3
[19] = biological target: T3, von Hippel-Lindau disease tumor suppressor/Bromodomain-containing protein 9 (Homo sapiens); assay: PROTAC activity at VHL/BRD9 in human HeLa cells assessed as apparent half-life of BRD9 at 1 uM; type: cell-based
[20] = biological target: T4, von Hippel-Lindau disease tumor suppressor/Bromodomain-containing protein 7 (Homo sapiens); assay: PROTAC activity at VHL/BRD7 in human HeLa cells assessed as remaining BRD7 protein level at 1 uM incubated for 16 hrs by Western blot analysis relative to control; type: cell-based
[21] = biological target: T4, von Hippel-Lindau disease tumor suppressor/Bromodomain-containing protein 7 (Homo sapiens); assay: PROTAC activity at VHL/BRD7 in human HeLa cells assessed as remaining BRD7 protein level at 1 uM incubated for 4 hrs by Western blot analysis relative to control; type: cell-based
[22] = biological target: T5, Von Hippel-Lindau disease tumor suppressor/Elongin B/Elongin C (Homo sapiens) (UniProt P40337+Q15370+Q15369); assay: Co-operative binding affinity to 6His-tagged human VHL/ElonginC/ElonginB expressed in Escherichia coli BL21 (DE3) cells assessed as total gibb's free energy change in the presence of BRD9-BD as complex with compound by ITC analysis
T5 sequence (P40337 whole entry, looked up): as the sequence (P40337 whole entry, looked up) above
T5 sequence (Q15369 whole entry, looked up): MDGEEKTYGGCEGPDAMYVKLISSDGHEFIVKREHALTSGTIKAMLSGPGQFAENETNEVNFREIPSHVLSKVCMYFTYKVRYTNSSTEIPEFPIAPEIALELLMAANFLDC
T5 sequence (Q15370 whole entry, looked up): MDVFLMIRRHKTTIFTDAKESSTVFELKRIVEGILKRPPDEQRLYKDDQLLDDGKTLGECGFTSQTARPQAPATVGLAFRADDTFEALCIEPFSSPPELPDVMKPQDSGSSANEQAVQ

[23] = biological target: T5, Von Hippel-Lindau disease tumor suppressor/Elongin B/Elongin C (Homo sapiens); assay: Co-operative binding affinity to 6His-tagged human VHL/ElonginC/ElonginB expressed in Escherichia coli BL21 (DE3) cells assessed as maximal intensity in the presence of BRD9-BD as complex with compound incubated for 1 hrs by AlphaLISA proximity assay
[24] = biological target: Bromodomain-containing protein 4 (Homo sapiens) (UniProt O60885)

Activity [1]: 81%
Activity [2]: 7%
Activity [3]: 2%
Activity [4]: 5%
Activity [5]: 158%
Activity [6]: 225%
Activity [7]: 97%
Activity [8]: 6%
SMILES: COc1cc(-c2cn(C)c(=O)c3cnccc23)cc(OC)c1CN1CCN(CCOCCOCC(=O)NCCNc2cccc3c2C(=O)N(C2CCC(=O)NC2=O)C3=O)CC1 (centres undefined)
IC50 [9]: 305 nM

Activity [10]: Active
Activity [11]: > 50%
Activity [12]: 145%
Activity [13]: 36%
Activity [14]: 60%
Activity [15]: 68%
Activity [16]: 100%
Activity [17]: 127%
Emax [18]: 80%
T1/2 [19]: 3.47 h
Activity [20]: 90%
Activity [21]: 7%
deltaG [22]: -20.7 kcal/mol
Activity [23]: 1.56 10^6No_unit
SMILES: COc1cc(-c2cn(C)c(=O)c3cnccc23)cc(OC)c1CN1CCN(CCOCCOCCOc2cc(-c3scnc3C)ccc2CNC(=O)[C@@H]2C[C@@H](O)CN2C(=O)[C@@H](NC(=O)C2(F)CC2)C(C)(C)C)CC1

SMILES: Cc1ncsc1-c1ccc(CNC(=O)[C@@H]2C[C@@H](O)CN2C(=O)[C@@H](NC(=O)COCCOCCOCCNC(=O)C[C@@H]2N=C(c3ccc(Cl)cc3)c3c(sc(C)c3C)-n3c(C)nnc32)C(C)(C)C)cc1
deltaG [24]: -22.2 kcal/mol
